TAAR1 ag: human TAAR1 agonists, primary screen, Fluo-8 calcium fluorescence, CHO RD-HGA16 cells | Trace amine-associated receptor 1 (Homo sapiens), Q96RJ0 | vehicle wells 0%, saturating PEA agonist 100% | activation, % at 3 µM | 360,000 compounds, 0.99% hits | AID 624467, 2012;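 active means activation above the mean activation of all test compounds in the run plus 3 SD, cut at about 38% in these data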
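Test system: RD-HGA16 (CHO) cells co-expressing Gα16 and hTAAR1 | Doses: Single dose, 3 µM | Schedule: 17-24 h seeding, 75 min 37 °C dye, 30 min RT | Evaluation: % activation from peak over basal fluorescence ratio, DMSO-to-PEA scaled | Technique: Kinetic Fluo-8 calcium fluorescence | Benchmarks: Low control DMSO, high control PEA (EC100)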
OXTR ag: human OXTR agonists, primary screen, fluorescence, CHO-OTR cells, Fluo-8 calcium; AID 2435, 2010; Fluo-8 calcium fluorescence; normalized: DMSO 0%, oxytocin 100%; 320,000 compounds, 0.32% hits; Oxytocin receptor (Homo sapiens), P30559; activation, % at 3 µM;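 active means activation above the mean of all tested compounds plus 3 SD, cutoff set per screening run, cut at about 20% in these data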;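 further: peak over basal fluorescence ratio from a 100 s FLIPR kinetic read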
Target sequence (P30559 whole entry, looked up): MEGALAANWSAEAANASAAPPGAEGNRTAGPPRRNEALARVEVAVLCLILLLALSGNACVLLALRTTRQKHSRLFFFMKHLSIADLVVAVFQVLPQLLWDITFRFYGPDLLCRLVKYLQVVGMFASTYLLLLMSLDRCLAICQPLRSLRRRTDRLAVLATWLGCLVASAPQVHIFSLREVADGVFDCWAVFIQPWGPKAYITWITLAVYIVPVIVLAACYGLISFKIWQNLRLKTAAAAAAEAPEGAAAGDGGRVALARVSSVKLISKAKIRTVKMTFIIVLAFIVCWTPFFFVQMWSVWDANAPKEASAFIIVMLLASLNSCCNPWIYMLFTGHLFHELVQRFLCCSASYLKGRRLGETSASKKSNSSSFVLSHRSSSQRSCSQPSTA
TAAR1 antag: human TAAR1 antagonists, primary screen, Fluo-8 calcium fluorescence, CHO RD-HGA16 cells. Trace amine-associated receptor 1 (Homo sapiens), Q96RJ0. antagonist. inhibition, % at 3 µM. 360,000 compounds, 1.5% hits. AID 624466, 2012;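 active means inhibition above a per-plate cutoff, the mean inhibition of test compounds on that plate plus 3 SD, cut at about 49% in these data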;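 further: 0% = DMSO plus EC80 beta-PEA response and 100% = DMSO alone without agonist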
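Assay system: RD-HGA16 CHO cells with stable hTAAR1 and Gα16 / Reagent: EC80 β-phenethylamine stimulus / Doses: 3 µM, single point / Timing: dye loading 75 min at 37 °C, then 30 min room temperature / Measured by: Fluo-8 intracellular calcium dye fluorescence, real-time kinetic reads / Controls: vehicle wells and EC80 agonist wells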
OXTR potentiator: human OXTR potentiators, primary screen, fluorescence, CHO-OTR cells, Fluo-8 calcium | 320,000 compounds, 0.061% hits | Oxytocin receptor (Homo sapiens), P30559 | activation, % at 3 µM | Fluo-8 calcium fluorescence, potentiator mode; 0% = oxytocin EC15, 100% = EC100;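 active means activation above that plate's cutoff, the mean activation of tested compounds plus 3 SD, cut at about 6.6% in these data, passing the limit was not always enough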;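 further: 100% uses oxytocin at 75 nM as the full agonist control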
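Replication – single well per compound, singlicate · Assay system – CHO cell line stably expressing human OTR · Timing – 6 min pre-incubation, 100 s read · Measure – normalized max/min fluorescence ratio, % activation · Doses – 3.0 µM, one dose · Detection – Fluo-8 calcium dye fluorescence · Probe or stimulus – oxytocin near EC15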
V1R ag counter: agonists of human V1a receptor, primary screen, counter-screen for OXTR agonist project, fluorescence, CHO-V1R cells | Vasopressin V1a receptor (Homo sapiens), P37288 | Fluo-8 calcium fluorescence, agonist mode; 0% DMSO, 100% 3 nM vasopressin | activation, % at 3 µM | 320,000 compounds, 0.25% hits | AID 2797, 2010;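 active means activation above the mean activation of all tested compounds plus 3 SD, per screening run, cut at about 20% in these data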;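 further: signal is peak over basal fluorescence ratio across a 100 second FLIPR read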
nonsel antag count: nonselective antagonists in TAAR1 counter-screen cells, counter-screen for hTAAR1 antagonist project, cell-based, fluorescence, calcium; shares compounds with TAAR1 antag; counterscreen cell line, antagonist mode; inhibition, % at 3 µM; 2,400 compounds, 77% hits; AID 651780, 2012; in the data active means inhibition above about 22%;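 further: CHO-Ga16 host cells stimulated with ATP at an EC80 level; 0% = agonist EC80 plus vehicle and 100% = vehicle without agonist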
TAAR1 ant conf: human TAAR1 antagonists, retest of hits, confirmation, cell-based, fluorescence; 2,400 compounds, 40% hits; inhibition, % at 3 µM; TAAR1-expressing cells, fluorescence antagonist read-out; shares compounds with TAAR1 antag; in the data active means inhibition above about 49%;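 further: CHO-Ga16 host cells challenged with agonist PEA near its EC80; 0% = agonist at EC80 plus vehicle and 100% = vehicle with no agonist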
Ga16 nonsel ag: calcium activation in Ga16-expressing cells, counter-screen for TAAR1 antagonist project, cell-based, fluorescence. shares compounds with TAAR1 antag. agonist counterscreen. activation, % at 3 µM. 2,400 compounds, 18% hits. AID 651953, 2012; in the data active means activation above about 12%;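 further: 0% = vehicle wells and 100% = saturating stimulus response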
TAAR1 ag count: TAAR1 activation by candidate antagonists – cell-based, fluorescence, counter-screen for TAAR1 antagonist project; hTAAR1 cell line, agonist mode; activation, % at 3 µM; shares compounds with TAAR1 antag; 2,400 compounds, 2% hits; in the data active means activation above about 37%;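 further: CHO cells stably expressing TAAR1 with calcium dye readout; 0% = DMSO vehicle and 100% = full agonist response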
An asterisk follows results filed as active; x = not tested or not shown. Hits are enriched below; roughly 2.3% of the tested compounds scored in any of these assays.

SMILES	TAAR1 ag	OXTR ag	TAAR1 antag	OXTR potentiator	V1R ag counter	nonsel antag count	TAAR1 ant conf	Ga16 nonsel ag	TAAR1 ag count
O=C(Nc1ccccc1C(=O)Nc1ccc(Br)cn1)c1cccc([N+](=O)[O-])c1	4.0	-0.7	-19.7	-17.1	1.1	x	x	x	x
CCOc1ccc(OCCCC(=O)N2CCN(S(=O)(=O)c3ccccc3C#N)CC2)cc1	25.0	7.4	60.0*	-7.8	7.9	18.1	33.8	9.6	9.0
O=C(COc1ccccc1C(=O)c1cnn(-c2ccccc2)c1)Nc1ccccc1	1.9	-0.9	53.2*	-7.9	1.3	24.0*	40.8	6.1	6.3
C#CCN(C[C@@H]1[C@@H](OC(=O)Nc2cccs2)[C@@H](OC(=O)Nc2cccs2)Cn2c(=O)ccc(=O)n21)S(=O)(=O)c1ccc(C)cc1	3.6	x	6.6	x	x	x	x	x	x
CCOC(=O)C1=C(COC(=O)/C=C/c2ccccc2Cl)NC(=O)NC1C (stereo unspecified)	7.5	0.5	40.1	-11.4	2.6	x	x	x	x
CC(C)(C)c1ccc(C(=O)Nc2ccccc2Cl)cc1	29.1	-1.1	24.8	-0.1	-1.1	x	x	x	x
Cc1nn(C)cc1C(C(=O)NC1CCCCC1)N(C(=O)Cc1cccs1)c1ccc(F)cc1 (stereo unspecified)	12.9	-0.8	5.2	4.3	1.4	x	x	x	x
Cc1ccc(Cl)cc1NC(=O)Nn1cnnc1	0.6	0.3	62.3*	-3.7	-0.5	1.6	-1.2	0.4	0.3
COc1ccccc1C=NNC(=O)c1ccccc1OCCOc1ccccc1	5.3	-2.3	61.6*	-2.7	0.1	21.4*	51.1*	4.2	0.0
COc1ccc(-n2nc(C(=O)NCC(=O)Nc3cccc(Cl)c3)c3ccccc3c2=O)cc1OC	19.7	-0.2	54.8*	-11.4	0.5	24.6*	47.8	10.0	11.2
Cc1ccccc1CN1CCN(Cc2cc(=O)c3ccccc3[nH]2)CC1CCO (stereo unspecified)	-0.1	-0.5	-5.0	-14.9	0.2	x	x	x	x
CCCOc1ccc(C(=O)NNC(=S)NC(C)=O)cc1	12.9	-1.9	-13.7	-7.9	-1.8	x	x	x	x
Cc1ccc2c(c1)N(CC(=O)NCCCc1ccccc1)C(=O)c1cccnc1O2	12.7	0.0	72.6*	-11.7	2.1	26.7*	44.6	8.6	8.1
O=[N+]([O-])c1ccc(-c2c(-c3ccccc3)ncc3cc(F)ccc23)cc1	0.2	-1.4	82.0*	-2.9	-0.4	19.3	55.3*	1.3	3.4
CN(C)c1nc(Nc2ccc(Cl)cc2)nc(OCC#N)n1	8.3	1.3	58.1*	-12.6	2.9	-1.8	39.7	1.9	17.0
CCOc1ccc2oc(C(=O)N3CCN(c4ccccc4OCC)CC3)c(C)c2c1	2.6	-2.1	59.8*	-7.8	-1.6	19.9	42.8	2.1	10.7
CC(=O)Oc1ccc(C(=O)Cc2ccc3ccccc3n2)c(O)c1C	2.6	2.3	-12.9	1.9	3.1	x	x	x	x

Source: PubChem (The Scripps Research Institute Molecular Screening Center)
